Assay results from different studies.
Each line is one published result; the experiments were not run side by side.
Target: Inhibitor of nuclear factor kappa-B kinase subunit alpha (CHUK, Homo sapiens, UniProt O15111)
Residues used in one study (O15111 1-745): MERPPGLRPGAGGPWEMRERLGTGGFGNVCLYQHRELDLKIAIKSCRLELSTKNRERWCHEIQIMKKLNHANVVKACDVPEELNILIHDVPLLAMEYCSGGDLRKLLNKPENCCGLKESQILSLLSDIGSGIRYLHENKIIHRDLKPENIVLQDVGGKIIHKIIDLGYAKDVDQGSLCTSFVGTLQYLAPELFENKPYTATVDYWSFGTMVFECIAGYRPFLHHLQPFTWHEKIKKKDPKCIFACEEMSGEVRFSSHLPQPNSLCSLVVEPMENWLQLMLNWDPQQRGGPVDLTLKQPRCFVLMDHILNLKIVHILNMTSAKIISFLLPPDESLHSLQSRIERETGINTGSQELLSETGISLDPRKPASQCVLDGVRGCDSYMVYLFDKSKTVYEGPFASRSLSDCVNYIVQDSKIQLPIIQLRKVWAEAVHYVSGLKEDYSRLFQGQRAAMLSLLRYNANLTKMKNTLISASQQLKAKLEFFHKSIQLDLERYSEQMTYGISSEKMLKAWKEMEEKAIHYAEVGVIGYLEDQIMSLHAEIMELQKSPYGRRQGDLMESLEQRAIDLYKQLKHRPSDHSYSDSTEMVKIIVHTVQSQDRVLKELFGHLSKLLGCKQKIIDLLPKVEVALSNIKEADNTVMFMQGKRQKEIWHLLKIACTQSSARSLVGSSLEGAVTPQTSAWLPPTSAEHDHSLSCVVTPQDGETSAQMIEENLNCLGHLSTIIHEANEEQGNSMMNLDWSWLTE

With O=C(c1ccc(Nc2ncc(Cl)c(-c3ccc(Cl)s3)n2)cc1)N1CCC(N2CCCC2)CC1 the remaining binding was 2.9% (binding; competition with immobilised ligand; 1 µM).
N#Cc1ccccc1CSc1nnc2c(n1)[nH]c1ccccc12 has a remaining binding of 100% (binding; competition with immobilised ligand; 10 µM).
With O=C(NCCCN1CCOCC1)c1ccc(Nc2ncc(Cl)c(-c3ccc(Cl)s3)n2)cc1 the remaining binding was 51% (binding; competition with immobilised ligand; 1 µM).
COc1ccnn2ncc(-c3ccnc(N(C)C)n3)c12 gave a remaining binding of 71% (binding; 1 µM).
The remaining binding of C[C@@H](c1ccc(-n2cnc3c(N)ncnc32)cc1)N1CCc2nn(C)c(Cc3ccccc3)c2C1=O is reported as 80% (binding; competition with immobilised ligand; 0.1 µM).
CC1=C(C#N)C(c2ccc3c(c2)c(NC(=O)c2ccccc2C)nn3C)C(C#N)=C(C)N1 gave a remaining binding of 77% (cell-free assay; competition with immobilised ligand; 1 µM).
With c1cnn2ncc(-c3ccnc(N4CCC45COC5)n3)c2c1 the remaining binding was 35% (binding; 1 µM).
The remaining binding of CCCOc1ccc([C@@H]2[C@@H](C(=O)O)[C@H](c3ccc4c(c3)OCO4)CN2CC(=O)Nc2c(CC)cccc2CC)cc1 is reported as 86% (cell-free assay; competition with immobilised ligand; 1 µM).
N[C@H]1CCN(c2nccc(-c3cnn4ncccc34)n2)C1 has a remaining binding of 82% (binding; 1 µM).
COc1ccc2cc(OCC3(C(=O)O)CN(C(=O)c4ccc(F)cc4)C3)ccc2c1 has a remaining binding of 100% (cell-free assay; competition with immobilised ligand; 1 µM).
O=C(NCC1CCOCC1)c1n[nH]cc1NC(=O)c1c(F)cccc1F has a remaining binding of 86% (binding; competition with immobilised ligand; 1 µM).
O=C(c1ccc(Nc2ncc(Cl)c(-c3cc4ccccc4s3)n2)cc1)N1CCC(N2CCCC2)CC1 has a remaining binding of 0.8% (binding; competition with immobilised ligand; 1 µM).
For Nc1c(C(=O)NCc2ccc(C(=O)NCCCC3CCCCC3)cc2)cnn1-c1ccccc1, the remaining binding was 100% (cell-free assay; competition with immobilised ligand; 0.1 µM).
C[C@@H]1CCN(c2nccc(-c3cnn4ncccc34)n2)C1 gave a remaining binding of 81% (binding; 1 µM).
The remaining binding of COc1ncc2cc3ccccc3nc2c1C#N is reported as 98% (cell-free assay; competition with immobilised ligand; 5 µM).
The remaining binding of O=C(NS(=O)(=O)c1ccc(NCC2CCOCC2)c([N+](=O)[O-])c1)c1ccc(N2CCN(Cc3ccc(C(F)(F)F)cc3-c3ccc(Cl)cc3)CC2)cc1Oc1cnc2[nH]ccc2c1 is reported as 81% (cell-free assay; competition with immobilised ligand; 1 µM).
With CNC(=O)[C@@H]1CC[C@@H](n2c(-c3ccc4cnccc4c3)nc3ccc(C(=O)NCc4cccc(C(N)=O)c4)cc32)C1 the remaining binding was 100% (binding; competition with immobilised ligand; 1 µM).
CCC(=O)N[C@H]1CC[C@@H](C(=O)N(C)c2ccc(-c3nc4ccccc4o3)cc2)C1 gave a remaining binding of 100% (cell-free assay; competition with immobilised ligand; 1 µM).
For C=CC(=O)N1CCC(C(=O)NCC(=O)N2CCN(c3nc(-c4cnc(N)nc4C(F)F)nc(N4CCOCC4)n3)CC2)CC1, the remaining binding was 71% (binding; competition with immobilised ligand; 1 µM).
With CN(c1nccc(-c2cnn3ncccc23)n1)C1CC1 the remaining binding was 100% (binding; 1 µM).
O=C(Nc1cnc(Oc2ccc(F)cc2)nc1)N1CCc2ncccc2[C@@H]1c1ccc(F)cc1 has a remaining binding of 100% (cell-free assay; competition with immobilised ligand; 1 µM).
The remaining binding of CN(C)c1nccc(-c2cnc3ncccn23)n1 is reported as 71% (binding; 1 µM).
With C[C@@H](c1cccc(C#N)c1)n1cc(Cl)cc(C(N)=O)c1=N the remaining binding was 100% (cell-free assay; competition with immobilised ligand; 1 µM).
CN(C)c1nccc(-c2cnn3ncccc23)n1 gave a remaining binding of 81% (binding; 1 µM).
C[C@@H]1CN(c2ccc3ncc(-c4ccc5[nH]nc(C6CC6)c5c4)n3n2)C[C@H](C)O1 has a remaining binding of 85% (binding; competition with immobilised ligand; 0.5 µM).
